The values below come from ChEMBL document CHEMBL1667736, “Tirucallane triterpenoids from Cornus walteri” (J Nat Prod, 2011).

As usually defined, the IC50 is the concentration needed to halve the response being measured.

What all share (assay type): functional, cell-based
Assay [1] deals with A549. The assay is described as follows: Cytotoxicity against human A549 cells by SRB assay. The procedure, abridged:
(§1)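 Sulforhodamine B (SRB) cytotoxicity assay on cultured human cancer lines: A549 (non-small cell lung adenocarcinoma), SK-OV-3 (ovarian), SK-MEL-2 (skin melanoma), XF498 (CNS). Assays were run at the Korea Research Institute of Chemical Technology. Etoposide served as positive control. Potency is expressed as IC50 in µM.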

Assay [2] concerns SK-OV-3. In words: Cytotoxicity against human SKOV3 cells by SRB assay. An outline of the steps:
as §1
In general terms: The SRB assay estimates cell density from bound dye.

Assay [3] deals with SK-MEL-2. In words: Cytotoxicity against human SK-MEL-2 cells by SRB assay. An outline of the steps:
as §1

In assay [4] the test system is XF498. The assay is described as follows: Cytotoxicity against human XF498 cells by SRB assay. The procedure, abridged:
as §1

In the case of `COC(C)(C)/C=C/C[C@H](C)[C@@H]1CC[C@]2(C)C3=CCC4C(C)(C)C(=O)CC[C@]4(C)[C@H]3CC[C@@]12C` (stereo partly drawn) [(-)-LEUCOPHYLLONE], the IC50 is 24.9 µM in assay [1], 18 µM in assay [2], 21.2 µM in assay [3] and 18.2 µM in assay [4].

For `COC(C)(C)/C=C/C[C@H](C)[C@@H]1CC[C@]2(C)C3=CCC4C(C)(C)[C@@H](O)CC[C@]4(C)[C@H]3CC[C@@]12C` (stereo not given in full) [CORNUSALTERIN A], the IC50 was 22.2 µM in assay [1], 12.5 µM in assay [2], 12.1 µM in assay [3] and 17.4 µM in assay [4].

On to `COC(C)(C)/C=C/C[C@H](C)[C@@H]1CC[C@]2(C)[C@@H]3CCC4C(C)(C)C(=O)CC[C@]4(C)[C@H]3CC[C@@]12C` (stereo not given in full) [CORNUSALTERIN B], for which the concentration for half-maximal inhibition (IC50) is 28.8 µM in assay [1], 19.2 µM in assay [2], 18 µM in assay [3] and 28.7 µM in assay [4].

Take `COC(C)(C)/C=C/C[C@H](C)[C@@H]1CC[C@]2(C)[C@@H]3CCC4C(C)(C)[C@@H](O)CC[C@]4(C)[C@H]3CC[C@@]12C` (stereo not given in full) [CORNUSALTERIN C]: the concentration for half-maximal inhibition (IC50) in assay [1] is 23.6 µM; in assay [2], 16.5 µM; in assay [3], 11.9 µM; in assay [4], 17.6 µM.

`C=C(C)/C=C/C[C@H](C)[C@@H]1CC[C@]2(C)C3=CCC4C(C)(C)C(=O)CC[C@]4(C)[C@H]3CC[C@@]12C` (stereo not given in full) [CORNUSALTERIN D]: the 50% inhibitory concentration (IC50) in assay [1] is 26.9 µM; in assay [2], 14.5 µM; in assay [3], 12.7 µM; in assay [4] it was 17.8 µM.

As to `CC(C)CCC[C@H](C)[C@@H]1CC[C@]2(C)C3=CCC4C(C)(C)C(=O)C=C[C@]4(C)[C@H]3CC[C@@]12C` (stereo not given in full) [CORNUSALTERIN E], the 50% inhibitory concentration (IC50) in assay [1] stood at 18.4 µM; in assay [2], 14.1 µM; in assay [3], 12.5 µM; in assay [4] it was 13.1 µM.

Take `CC(C)CCC[C@H](C)[C@@H]1CC[C@]2(C)C3=CCC4C(C)(C)C=CC(=O)[C@]4(C)[C@H]3CC[C@@]12C` (stereo not given in full) [CORNUSALTERIN F]: the half-inhibitory concentration (IC50) in assay [1] worked out at 27 µM; in assay [2], 27.3 µM; in assay [3] it was 21.4 µM; in assay [4], 24.6 µM.

In the case of `CO[C@@H](C=C(C)C)C[C@H](C)[C@@H]1CC[C@]2(C)C3=CCC4C(C)(C)C(=O)CC[C@]4(C)[C@H]3CC[C@@]12C` (stereo not given in full) [CORNUSALTERIN G], the 50% inhibitory concentration (IC50) in assay [1] was 29.9 µM; in assay [2], 26.9 µM; in assay [3] it was 18 µM; in assay [4], 20.5 µM.

Turning to `CO[C@H](C=C(C)C)C[C@H](C)[C@@H]1CC[C@]2(C)C3=CCC4C(C)(C)C(=O)CC[C@]4(C)[C@H]3CC[C@@]12C` (stereo not given in full) [CORNUSALTERIN H], the IC50 in assay [1] came out at 28.5 µM; in assay [2], 21.4 µM; in assay [3], 17.7 µM; in assay [4], 18.6 µM.

On to `CO[C@H](C=C(C)C)C[C@H](C)[C@@H]1CC[C@]2(C)C3=CCC4C(C)(C)C(=O)CC[C@]4(C)C3=CC[C@@]12C` (stereo not given in full) [CORNUSALTERIN I], for which the 50% inhibitory concentration (IC50) in assay [1] is 17.6 µM; in assay [2], 13.5 µM; in assay [3] it was 10.4 µM; in assay [4], 12.3 µM.

For `CO[C@@H](C=C(C)C)C[C@H](C)[C@@H]1CC[C@]2(C)C3=CCC4C(C)(C)[C@@H](O)CC[C@]4(C)[C@H]3CC[C@@]12C` (stereo not given in full) [CORNUSALTERIN J], the IC50 was determined as 25.4 µM in assay [1], 17.8 µM in assay [2], 12.3 µM in assay [3] and 18.2 µM in assay [4].

Turning to `CC(C)CCC[C@H](C)[C@@H]1CC[C@]2(C)[C@@H]3CC=C4C(C)(C)C(=O)C[C@@H](O)[C@]4(C)[C@H]3CC[C@@]12C` [CORNUSALTERIN K], the IC50 in assay [1] was 11.7 µM; in assay [2], 12.8 µM; in assay [3], 12.4 µM; in assay [4] it was 12 µM.

Take `CC(C)=C[C@@H]1C[C@@H]([C@@H]2CC[C@]3(C)C4=CCC5C(C)(C)C(=O)CC[C@]5(C)[C@H]4CC[C@@]23C)CO1` (stereo not given in full) [CORNUSALTERIN L]: the IC50 was 4.29 µM in assay [1], 3.82 µM in assay [2], 4.73 µM in assay [3] and 5.81 µM in assay [4].

As to `CC(C)=C[C@H]1C[C@@H]([C@@H]2CC[C@]3(C)C4=CCC5C(C)(C)C(=O)CC[C@]5(C)[C@H]4CC[C@@]23C)CO1` (stereo not given in full) [DEOXYFLINDISSONE], the IC50 in assay [1] was found to be 4.02 µM; in assay [2], 3.64 µM; in assay [3], 6.07 µM; in assay [4], 5.1 µM.

Turning to `COc1cc([C@@H]2c3cc4c(cc3[C@@H](O[C@@H]3O[C@@H]5CO[C@@H](C)O[C@H]5[C@H](O)[C@H]3O)[C@H]3COC(=O)[C@H]23)OCO4)cc(OC)c1O` [ETOPOSIDE], the IC50 in assay [1] was found to be 1.85 µM; in assay [2], 1.81 µM; in assay [3], 1.17 µM; in assay [4], 1.72 µM.
